The values that follow come from ChEMBL document CHEMBL1152668, “Synthesis, reactivity and biological evaluation of novel halogenated tripentones” (Bioorg Med Chem, 2009).

The source made the active and inactive calls. No cut-off for these calls is given here.

Data set [1] relates to KB. Kind of data set: Growth inhibition of human KB cells at 10 uM after 72 hrs by MTS assay. Format: functional. To be noted: read-out: GI. On the technique in general: Formazan colour is commonly taken as a measure of viable cells.
In data set [2] the test system is L1210. Kind of data set: Cytotoxicity against mouse L1210 cells after 72 hrs by MTS assay. It counts as functional, cell-based. To be noted: L1210, 72 h.
Data set [3] relates to KB. Kind of data set: Growth inhibition of human KB cells at 1 uM after 72 hrs by MTS assay. It counts as functional. To be noted: read-out: GI.
The test system of data set [4] is HCT-15. In words: Cytotoxicity against human HCT15 cells at 0.05 to 1000 nM after 72 hrs by MTS assay. It counts as functional, cell-based. The method, boiled down: (§1)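 Cultured in RPMI medium under 5% CO2, then seeded in 96-well plates and treated 24 h later with DMSO solutions at 0.05 nM–1 µM, with 1% DMSO vehicle controls. After 72 h exposure, MTS incubated 3 h at 37 °C and absorbance read at 490 nm. Inhibition = (1 − OD490 treated/OD490 control)×100; IC50 from separate duplicate experiments.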

The subject of data set [5] is HCT-116. Kind of data set: Cytotoxicity against human HCT116 cells at 0.05 to 1000 nM after 72 hrs by MTS assay. Format: functional, cell-based. The method, boiled down: as §1
For data set [6], the system named is KB. Kind of data set: Cytotoxicity against human KB cells at 0.05 to 1000 nM after 72 hrs by MTS assay. It counts as functional, cell-based. The method, boiled down: (§2)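 Cells maintained in D-MEM with 10% fetal calf serum, penicillin, streptomycin and fungizone under 5% CO2. Plated in 96-well plates and dosed 24 h later with compound in DMSO, 0.05 nM to 1 µM, with 1% DMSO vehicle controls. After 72 h, MTS added for 3 h at 37 °C and A490 read. Inhibition = (1 − OD treated/OD control)×100; IC50 from separate duplicates.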

The test system of data set [7] is MCF7. Kind of data set: Cytotoxicity against human MCF7 cells at 0.05 to 1000 nM after 72 hrs by MTS assay. Format: functional, cell-based. The gist of the method: as §1
In data set [8] the test system is MRC5. In words: Cytotoxicity against human MRC5 cells at 0.05 to 1000 nM after 72 hrs by MTS assay. To be noted: mrc5, 72 h, 1 µM. It counts as cell-based. The gist of the method:
as §2

For data set [9], the system named is Vero. In words: Cytotoxicity against african green monkey Vero cells at 0.05 to 1000 nM after 72 hrs by MTS assay. Format: cell-based. To be noted: chlorocebus sabaeus, 1 µM. The method, boiled down: as §2
In data set [10] the test system is HL-60. In words: Cytotoxicity against human HL60 cells at 0.05 to 1000 nM after 72 hrs by MTS assay. It counts as functional, cell-based. The method, boiled down:
as §1

In general, IC50 refers to the concentration at which inhibition is half-maximal. Consider `COc1ccc(-c2csc3c2-n2cc(Br)cc2C3=O)cc1O`, for which, in data set [1], the inhibition of growth at 10 µM was determined as 94%. The compound also displayed a concentration for half-maximal inhibition (IC50) in [2] of 17 nM. Moreover, in data set [3], the inhibition of growth at 1 µM stood at 94%.
On to `COc1ccc(-c2csc3c2-n2cc(-c4ccc(OC)c(OC)c4)cc2C3=O)cc1O`, for which, in [1], the inhibition of growth at 10 µM turned out to be 97%. The inhibition of growth at 1 µM in data set [3] came out at 15%.
On to `COc1ccc(-c2csc3c2-n2cc(-c4cc(OC)c(OC)c(OC)c4)cc2C3=O)cc1O`, for which the inhibition of growth at 10 µM in [1] turned out to be 35%.
In the case of `COC(=O)/C=C/c1cc2n(c1)-c1c(-c3ccc(OC)c(O)c3)csc1C2=O`, the inhibition of growth at 10 µM in [1] is 1%. Besides, the inhibition of growth at 1 µM in data set [3] turned out to be 3%.
`COc1ccc(-c2csc3c2-n2cc(-c4cccnc4)cc2C3=O)cc1O`: in data set [1], the inhibition of growth at 10 µM was 64%. Moreover, in data set [3], the inhibition of growth at 1 µM was 20%.
`COc1ccc(-c2cc3n(c2)-c2c(-c4ccc(OC)c(O)c4)csc2C3=O)cc1`: in [1], the inhibition of growth at 10 µM came out at 98%. The compound also registered an IC50 in data set [2] of 113 nM. The inhibition of growth at 1 µM in [3] came to 94%.
Take `COc1ccc(-c2csc3c2-n2cccc2C3=O)cc1O`: the result in data set [4], in data set [5], in data set [6], in [7] and in [10] was Active. The inhibition of growth at 10 µM in [1] came out at 86%. The Activity entry in data set [8] and in data set [9] was “Non-toxic” throughout. Besides, the IC50 in data set [2] came out at 4 nM. Further, the inhibition of growth at 1 µM in [3] is 86%.
Take `COc1ccc(-c2cc3n(c2)-c2c(-c4ccc(OC)c(O)c4)csc2C3=O)cc1O`: the inhibition of growth at 10 µM in data set [1] is 90%. Further, in [3], the inhibition of growth at 1 µM was 15%.
